Kir21 inh: inhibitors of mouse Kir2.1 inward-rectifier potassium channel | HEK293-Kir2.1, FluxOR thallium flux fluorescence; stronger effect = lower value | B-score at 10 µM | 0.85% of 310,000 active | AID 1672, 2009;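 active = fluorescence ratio B-score at or below minus 3 SD of library scores, with starting-brightness B-score within 2 SD, cut at about -4.2 in these data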;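 note: channel flux triggered by added potassium and thallium sulfate stimulus; B-score of peak minus minimum fluorescence over baseline after thallium stimulus; more negative B-score means stronger Kir2.1 block with less thallium influx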
KCNQ1 act: potentiators or activators of KCNQ1 channel, primary screen, cell-based, thallium flux, high-throughput. Potassium voltage-gated channel subfamily KQT member 1 (Homo sapiens), P51787. CHO-K1 KCNQ1, thallium flux FluxOR fluorescence; stronger effect = higher value. B-score at 10 µM. 0.35% of 310,000 active;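 active = fluorescence ratio B-score, a plate-corrected score, at least three library SD, with initial intensity B-score within 5 SD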
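System: CHO-K1 cells stably expressing KCNQ1 / Medium: assay buffer for compound exposure, DMSO matched across wells / Reagent: thallium- and potassium-containing depolarizing buffer / Compound: one concentration, matched DMSO / Incubation: 20 min compound pretreatment at room temperature / Measured by: kinetic FluxOR fluorescence, 10 s baseline plus 110 s post-stimulus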
KCNK3 inh: human KCNK3 channel inhibitors, primary screen, CHO cells, FluxOR thallium flux, B-score | FluxOR fluorescence; stronger effect = lower value | B-score at 10 µM | 0.84% of 340,000 active;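 active = B-score under library mean minus 4 SD, starting fluorescence ratio at most library mean plus 5 SD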;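 note: more negative B-score means stronger inhibition of thallium flux through KCNK3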
KCNQ1 block: inhibitors of human KCNQ1 channel, primary screen, cell-based, thallium flux, high-throughput; Potassium voltage-gated channel subfamily KQT member 1 (Homo sapiens), P51787; CHO-K1 KCNQ1, FluxOR thallium flux fluorescence; stronger effect = higher value; B-score at 10 µM; 1.3% of 310,000 active;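 active = compounds whose thallium flux B-score, printed positive for inhibition, exceeds three library SD while starting fluorescence stays within three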;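 note: channel opened by potassium depolarization with thallium stimulus after 20 min compound exposure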
hERG rescue: hERG rescue from dofetilide block, primary screen, cell-based, CHO-hERG, FluxOR thallium flux, dofetilide IC70. activation (rescue from dofetilide block), less the hit threshold, % at 10 µM. Voltage-gated inwardly rectifying potassium channel KCNH2 (Homo sapiens), Q12809. dofetilide IC70 present. AID 1511, 2009. 0.51% of 310,000 active;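 active = activation above the mean of controls blocked by dofetilide plus 5 SD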;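 note: thallium influx through hERG after potassium depolarization seen as dye fluorescence rise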
KCNK9 inh: KCNK9 potassium channel inhibitors, primary screen, HEK293 cells, thallium flux; Potassium channel subfamily K member 9 (Homo sapiens), Q9NPC2; FluxOR thallium flux fluorescence; stronger effect = lower value; 1.2% of 310,000 active; B-score at 10 µM;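 active = ratio B-score over 3 SD below the library mean, with starting fluorescence within 5 SD of its mean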;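 note: negative B-score means less thallium flux so channel inhibition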
* = called active by the depositor; i = inactive; nt = no result shown. The list is not random: actives were taken first. Their share in the collection is about 3.7%.

SMILES | Kir21 inh | KCNQ1 act | KCNK3 inh | KCNQ1 block | hERG rescue | KCNK9 inh
CC(Sc1nnc(C2CC2)n1C1CC1)C(=O)c1ccc(Br)cc1 (stereo unspecified) | nt | nt | i | nt | nt | nt
Cc1nn(-c2ccc(Cl)cc2Cl)c(=O)c2ccccc12 | -0.42 | i | i | i | 0.7 | i
Cc1ccc(C)c(N2CCN(CCCNC(=O)Cn3cccc3C(=O)c3ccccc3C)CC2)c1 | -7.42* | i | i | i | -26.8 | i
O=C(C1=C(O)C(=O)N(c2ncccn2)C1c1cccc(Cl)c1)c1ccco1 (stereo unspecified) | 1.09 | i | i | i | -10.7 | i
COc1ccc([N+](=O)[O-])cc1N(CC(O)CN(CC(C)C)CC(C)C)S(=O)(=O)c1ccccc1 (stereo unspecified) | 0.16 | i | i | i | -7.7 | -6.72*
COC(=O)CNC(c1ccccc1)c1cc(Br)ccc1N (stereo unspecified) | -0.55 | i | i | i | -3.1 | i
CCOc1cc(CNCc2ccncc2)cc(Br)c1OCc1ccccc1F | -7.95* | i | i | i | -19.1 | i
O=c1cc(Cl)c(-c2ccccc2)nn1Cc1ccc(Cl)cc1 | 0.69 | i | i | i | -4.1 | i
O=C(COc1ccc([N+](=O)[O-])cc1)NC(=O)NC1CCS(=O)(=O)C1 (stereo unspecified) | nt | nt | i | nt | nt | nt
C=CCN(C(=O)c1csnn1)C(C(=O)NC1CCCC1)c1ccccc1 (stereo unspecified) | 0.49 | i | i | i | -10.7 | i
O=C(c1ccccc1)c1ccc2nc(-c3ccco3)c(-c3ccco3)nc2c1 | -0.79 | i | i | 9* | -17.1 | i
COc1ccc(-c2c(C)c3ccc(OCC(C)=O)cc3oc2=O)cc1 | -0.72 | i | nt | i | 5.7* | i
Cc1ccc(NC(=O)CSc2nc3nn(-c4ccccc4)c(=O)c-3c3n2CCCCC3)cc1F | nt | nt | i | nt | nt | nt
C[C@H](NC(=O)c1nc[nH]c1C(=O)NC(c1ccccc1)c1ccccc1)C(=O)OC(C)(C)C | -0.92 | i | i | i | -9.0 | -6.97*
CCn1nc(C)cc1-c1nnc(Sc2ncc([N+](=O)[O-])s2)n1C | -2.12 | i | i | 11* | -26.4 | i
Cc1ccc(-c2nc3ncccc3o2)cc1NC(=O)c1cc2ccccc2o1 | 1.67 | i | i | i | -5.3 | i
Cc1csc(NC(=O)C(C)Oc2ccc(Br)cc2)n1 (stereo unspecified) | -4.96* | i | i | i | -19.7 | i
O=C(Cc1c[nH]c2ccccc12)NCc1ccc(Cl)cc1Cl | -4.25* | i | i | i | -16.8 | i
Cc1cccc(C)c1-c1ccc(CN2C(CC(C)C)C(=O)N(Cc3cn(CC4CCCCC4)nn3)CCS2(=O)=O)cc1 (stereo unspecified) | nt | nt | i | nt | nt | nt
C/C(=N\OCc1ccccc1C#N)c1cc2ccccc2o1 | 0.54 | i | i | i | -5.0 | -7.13*
CCOC(=O)c1ccc(Nc2nc(-c3cccnc3)nc3ccccc23)cc1 | -0.74 | i | i | i | -6.7 | -7.06*
COc1ccc(C(=O)NC(=S)N(C)C2CCCCC2)cc1Br | 0.72 | i | i | i | 6.2* | i
Fc1ccc([C@@H]2CCNC[C@H]2COc2ccc3c(c2)OCO3)cc1 | -6.53* | i | i | i | -5.9 | i
O=C(/C=C/c1ccc(Br)cc1)N1CCN(c2cccc(C(F)(F)F)c2)CC1 | 1.29 | i | i | 7* | -13.3 | i
CC(=O)Nc1cccc(C(=O)Nc2ccccc2N2CCOCC2)c1 | -2.48 | i | i | i | -11.9 | i
SMILES | Kir21 inh | KCNQ1 act | KCNK3 inh | KCNQ1 block | hERG rescue | KCNK9 inh
COc1ccc(OCCOCCN2CCN(C)CC2)cc1 | 0.72 | i | i | i | -2.1 | i
COc1ccccc1C(=O)NNC(=O)C(=O)NC1CCCCC1 | 0.59 | 20* | i | i | 20.8* | i
CC(=O)Nc1cccc(OCC(=O)NC(C)c2ccc3ccccc3c2)c1 (stereo unspecified) | -6.23* | i | i | i | -7.0 | i
O=c1c2ccccc2[nH]c(=S)n1C1CCCCC1 | 0.68 | 9* | i | i | 9.3* | i
O=C(CN(Cc1ccco1)C(=O)c1cccc(F)c1)Nc1ccccc1C(F)(F)F | nt | nt | i | nt | nt | nt
COCCN(Cc1ccco1)C(=O)Cn1ncc2c(=O)oc3ccccc3c21 | 1.94 | i | i | i | -12.0 | i
N#CCc1ccc(NS(=O)(=O)c2ccc(C3CCCCC3)cc2)cc1 | 1.83 | i | i | i | -12.8 | -6.94*
COc1ccc2nc(NCCO)[nH]c2c1 | -0.07 | i | i | i | 1.1 | i
CC(C)C(NC(=O)CSCc1ccc([N+](=O)[O-])cc1)C(C)C | -4.46* | i | i | i | -8.7 | i
COc1cc(NC(=O)CSCc2cnn(-c3ccccc3)c2-n2cccc2)cc(OC)c1 | -1.5 | i | i | i | -4.5 | i
O=[N+]([O-])c1cccc(NC(=S)NCCc2ccccc2)c1 | 1.23 | i | i | 8* | -15.2 | i
CCOC(=O)c1c(-c2ccccc2)csc1NC(=O)C1CCCO1 (stereo unspecified) | 0.04 | i | i | i | -1.0 | i
COc1cccc(CC2(CO)CCN(C(=O)NCCc3ccccc3)CC2)c1 | 0.06 | i | i | i | -1.3 | i
O=C1NC(c2ccc(-c3ccccc3[N+](=O)[O-])o2)C(C(=O)c2ccccc2)C(O)(C(F)(F)F)N1 (stereo unspecified) | 0.48 | i | i | i | -6.1 | i
COc1ccc(N=Cc2sc(O)c3ccccc23)cc1 | -1.13 | i | i | i | -7.6 | i
CCN1CCc2c(OCc3ccccc3)cccc2C1=O | 0.93 | i | i | i | -11.0 | i
COc1cc(/C=N/N=C(N)N)ccc1OCc1ccc(Cl)cc1 | -8.19* | i | i | 13* | -32.1 | i
O=C(O)CCn1c(SCc2ccccc2)nc2ccccc21 | 0.68 | i | i | i | -2.9 | i
CC[n+]1ccc(/C=C/c2ccc(N(C)C)cc2)c2ccccc21 | nt | nt | -9.93* | nt | nt | nt
CCCCn1c(-c2ccccc2C)nc2cc3[nH]c(=O)c(C(C)C)nc3cc21 | -0.94 | i | i | i | -18.2 | -8.09*
O=C(Nc1cc(Cl)ccc1Oc1ccccc1)c1ccccc1F | 0.05 | i | i | 6* | -5.2 | i
CC(C)(C)c1ccc(OCC(=O)O/N=C(\N)c2ccncc2)cc1 | 0.75 | i | i | i | -3.3 | i
Cc1ccnc(NC(=O)CCC(=O)c2cc(C)sc2C)c1 | 1.62 | i | i | i | -7.2 | i

Screening results as filed in PubChem.
